For assay [1], the target named is T1, C-X-C chemokine receptor type 4 (Homo sapiens, UniProt P61073). As to the kind of experiment: Displacement of [125I]-CXCL12 from human CXCR4 receptor expressed in HEK293T cell membranes after 2 hrs by scintillation counting analysis. A digest of the protocol:
(§1)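 Membranes (5 µg/well) from HEK293T transiently transfected with hCXCR4, incubated 2 h at 25 °C with 50 pM ¹²⁵I-CXCL12 in HEPES pH 7.4 buffer with CaCl₂, MgCl₂, NaCl, 1% BSA. Filtration through PEI-soaked GF/C, then scintillation counting. Non-specific binding defined by 10⁻⁵ M IT1t; three-parameter fit for pIC₅₀. Single-point displacement at 100 μM vs IT1t (100%). N = 3, triplicate.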
In general terms: Displacement assays read how much labelled ligand stays bound in the presence of the test substance.

The target of assay [2] is T1, C-X-C chemokine receptor type 4. As to the kind of experiment: Displacement of [125I]-CXCL12 from human CXCR4 receptor expressed in HEK293T cell membranes at 100 uM after 2 hrs by scintillation counting analysis relative to IT1t. The procedure, abridged:
as §1

Assay [3] has the same target. Put plainly: Antagonist activity at human DEF3-RLuc fused CXCR4 receptor expressed in HEK293T cells co-expressing DEF3-Beta-arrestin-2-mVenus assessed as inhibition of CXCL12-induced beta-arrestin2 recruitment preincubated for 60 mins followed by CXCL12 addition measured after 20 mins by BRET assay. It counts as cell-based.
Assay [4] shares this target. As to the kind of experiment: Antagonist activity at human DEF3-RLuc fused CXCR4 receptor expressed in HEK293T cells co-expressing DEF3-Beta-arrestin-2-mVenus assessed as inhibition of CXCL12-induced beta-arrestin2 recruitment at 100 uM preincubated for 60 mins followed by CXCL12 addition measured after 20 mins by BRET assay relative to IT1t. The format is cell-based. A digest of the protocol: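 HEK293T cells transiently co-transfected (PEI) with hCXCR4-RLuc and β-arrestin-2-mVenus, assayed two days later in HBSS. Compound given 60 min before 10 nM CXCL12 with 5 µM coelenterazine-h; RLuc (480 nm) and 540 nm read after 20 min. BRET ratio expressed as fold over vehicle. Single-concentration inhibition at 100 μM, IT1t as 100%. N = 3, triplicate.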
On the technique in general: Activated receptors often draw arrestin, which recruitment assays turn into a signal.

Assay [5] has the same target. As to the kind of experiment: Antagonist activity at human DEF3-fused CXCR4 receptor expressed in HEK293T cells co-expressing DAN1-HA-Galphaq/i5 assessed as inhibition of CXCL12-induced IP3 accumulation after 90 mins in presence of [3H]-myo-inositol by scintillation counting analysis. The format is functional, cell-based. A digest of the protocol: (§2)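 HEK293T co-transfected (PEI) with CXCR4 and HA-Gαq/i5, moved next day to poly-L-lysine wells and labelled overnight with 1 µCi/mL [³H]-myo-inositol in inositol-free DMEM. Antagonist dilutions with 10 nM CXCL12, 10 mM LiCl, 0.05% BSA in HEPES saline pH 7.4, 1.5 h at 37 °C. InsP isolated on […] columns, then scintillation counted. Single-point at 100 μM vs IT1t; N ≥ 3, triplicate.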

Assay [6] shares this target. As to the kind of experiment: Antagonist activity at human DEF3-fused CXCR4 receptor expressed in HEK293T cells co-expressing DAN1-HA-Galphaq/i5 assessed as inhibition of CXCL12-induced IP3 accumulation at 100 uM after 90 mins in presence of [3H]-myo-inositol by scintillation counting analysis relative to IT1t. The format is functional, cell-based. A digest of the protocol:
as §2

The target is the same in assay [7]. As to the kind of experiment: Non-competitive antagonist activity at human CXCR4 receptor expressed in HEK293T cells co-expressing galphai1 assessed as inhibition of CXCL12-induced receptor activation up to 100 uM preincubated for 30 mins followed by CXCL12 addition and measured after 20 mins by FRET assay. The format is cell-based. The procedure, abridged:
(§3)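 HEK293T transfected (Effectene) with CXCR4 and a Gαi1 FRET sensor, seeded on poly-D-lysine, read 24 h later at 37 °C in HEPES buffer pH 7.3. Antagonist at 0.1, 1, 10 or 100 µM (final, from DMSO) for 30 min, 5 min pre-read, then increasing CXCL12, FRET read 20 min (ex 420, em 485/540 nm). CXCL12 curves built per antagonist level; 3–5 repeats.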

Assay [8] has the same target. Put plainly: Displacement of CXCL12-red from human NLuc-tagged CXCR4 receptor expressed in HEK293T cell membranes after 2 hrs by NanoBRET assay. A digest of the protocol:
(§4)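 Membranes (10 µg/well) from HEK293G cells stably expressing sig-NLuc–CXCR4 (G418-selected), in HBSS pH 7.4. CXCL12-red (50 nM) and competitor added together, 2 h at 37 °C; 10 µM furimazine, emissions at 460 and >610 nm read 5 min later, BRET ratio >610/460. Normalized to buffer (0%) and IT1t (100%); N = 3, triplicate.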
In general terms: BRET reads energy transfer from a luciferase to a nearby fluorophore.

The target is the same in assay [9]. Put plainly: Displacement of CXCL12-red from human NLuc-tagged CXCR4 receptor expressed in HEK293T cell membranes at 100 uM after 2 hrs by NanoBRET assay relative to IT1t. The procedure, abridged:
as §4

Assay [10] shares this target. As to the kind of experiment: Competitive antagonist activity at human CXCR4 receptor expressed in HEK293T cells co-expressing galphai1 assessed as inhibition of CXCL12-induced receptor activation up to 100 uM preincubated for 30 mins followed by CXCL12 addition and measured after 20 mins by FRET assay. The format is cell-based. The procedure, abridged: as §3
For assay [11] the target is unchanged. As to the kind of experiment: Displacement of [125I]-CXCL12 from human CXCR4 receptor expressed in HEK293T cell membranes at 63 uM after 2 hrs by scintillation counting analysis relative to IT1t. A digest of the protocol:
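hCXCR4 membranes from transiently transfected HEK293T, competing against ¹²⁵I-CXCL12 at 40 pM, 2 h at 25 °C, filtration and scintillation counting. Percentage displacement by ligand at 63 μM relative to IT1t at 63 μM (100%). N = 3, triplicate.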

The source made the active and inactive calls. The rule behind the calls is not given here.

One may read the IC50 as the concentration needed to halve the response being measured. In general, inhibition refers to the relative decrease from the control value, in per cent.

T1 sequence (P61073 whole entry): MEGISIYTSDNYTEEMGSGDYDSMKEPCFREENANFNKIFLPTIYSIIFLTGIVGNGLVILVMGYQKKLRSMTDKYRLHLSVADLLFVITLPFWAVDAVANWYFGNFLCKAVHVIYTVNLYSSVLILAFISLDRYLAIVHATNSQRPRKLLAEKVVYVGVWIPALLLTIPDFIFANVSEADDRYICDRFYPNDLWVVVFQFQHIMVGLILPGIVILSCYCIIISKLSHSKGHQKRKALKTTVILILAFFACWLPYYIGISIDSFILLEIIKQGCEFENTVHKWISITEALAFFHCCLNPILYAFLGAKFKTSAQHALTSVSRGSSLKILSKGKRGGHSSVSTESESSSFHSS

`Clc1ccccc1CN1CCC(CNCc2cccc(Cl)c2Cl)CC1`: the IC50 in assay [1] was 2.51 µM. Moreover, the inhibition in [2] was found to be 13%.

As to `Clc1ccccc1CN1CCC(CNCc2cccc(-c3ccccc3)c2)CC1`, the IC50 in assay [1] was 0.501 µM; in assay [3] it was 2.51 µM; in assay [5], 1.26 µM; in assay [8] it was 0.631 µM. For the same molecule, the inhibition in [2] was 98%; in assay [4], 102%; in assay [5] it was “Dose-dependent effect”; in assay [6], 94%; in [9], 98%. Also, in assay [7], the inhibition entry was “Active”.

`COc1ccccc1CN1CCC(CNCc2cccc(C)c2)CC1` had a half-maximal inhibitory concentration (IC50) in [1] of 0.794 µM. In addition, the inhibition in [2] was determined as 84%.

In turn, `Cc1cccc(CNCC2CCN(Cc3c(Cl)cccc3Cl)CC2)c1` showed a half-inhibitory concentration (IC50) in assay [1] of 0.251 µM. In assay [2], the inhibition amounted to 60%.

`Cc1ccc(CNCC2CCN(Cc3ccccc3Cl)CC2)cc1` showed an IC50 in assay [1] of 1 µM. In addition, the inhibition in [2] amounted to 62%.

In turn, `Clc1ccccc1CN1CCC(CNCC2CCCCC2)CC1` had an IC50 in [1] of 3.16 µM. The inhibition in assay [2] was found to be 77%.

Take `Clc1ccccc1CN1CCC(CNCc2ccc3ccccc3c2)CC1`: the IC50 in assay [1] was 0.501 µM. In addition, the inhibition in assay [2] is 78%.

For the molecule `Clc1ccccc1CN1CCC(CNCc2ccccc2)CC1`, the IC50 was 0.316 µM in assay [1], 3.98 µM in assay [3], 2 µM in assay [5] and 0.794 µM in [8]. For the same molecule, the inhibition in assay [2] is 87%; in assay [4] it was 103%; in [5], “Dose-dependent effect”; in assay [6], 93%; in assay [9] it was 84%. In addition, the inhibition entry in assay [10] was “Active”.

Consider `Clc1ccccc1CNCC1CCN(Cc2ccccc2Cl)CC1`, for which the half-inhibitory concentration (IC50) in assay [1] was 0.2 µM. In addition, in assay [2], the inhibition came out at 80%.

Turning to `Oc1ccc(CNCC2CCN(Cc3ccccc3Cl)CC2)cc1`, the IC50 in assay [1] is 0.316 µM. Further, the inhibition in [2] was 98%.

On to `CCC[C@H](C)c1cc(CN(C)C)c(O)cc1CN(C)C`, for which the inhibition in [11] is greater than 50%.

In assay [1], `Cc1cccc(CNCC2CCN(Cc3cccc(Cl)c3Cl)CC2)c1` had an IC50 of 0.794 µM. Further, in [2], the inhibition was 74%.

As to `NCC1CCN(Cc2ccc(Cl)c(Cl)c2)CC1`, the half-maximal inhibitory concentration (IC50) in assay [1] was greater than 10 µM. In [2], the inhibition stood at 67%.

In assay [1], `Cc1ccccc1CN1CCC(CN)CC1` gave an IC50 greater than 10 µM. The inhibition in [2] is 81%.

On to `NCC1CCN(CC2CCCCC2)CC1`, for which, in [1], the IC50 was greater than 10 µM. Besides, in assay [2], the inhibition is 59%.

In [1], `COc1ccccc1CN1CCC(CNCc2ccccc2)CC1` showed an IC50 of 2.51 µM. Besides, the inhibition in assay [2] was 85%.

In assay [1], `c1ccc(CNCC2CCN(Cc3ccccc3)CC2)cc1` had an IC50 of 10 µM. For the same molecule, in [2], the inhibition is 72%.

As for `Clc1cccc(CNCC2CCN(Cc3ccccc3Cl)CC2)c1`, the IC50 in assay [1] is 0.316 µM. The inhibition in assay [2] stood at 65%.

With `NCC1CCN(Cc2ccccc2Cl)CC1`, the IC50 in assay [1] was 10 µM. In addition, the inhibition in assay [11] is 69%.

Take `CN(C)CCCNCc1ccc(Cl)c(Cl)c1`: the IC50 in assay [1] was greater than 10 µM. The inhibition in assay [11] stood at 70%.

In the case of `CCc1cccc(CNCC2CCN(Cc3ccccc3OC)CC2)c1`, in assay [1], the IC50 was 0.794 µM. Besides, the inhibition in assay [2] was determined as 81%.

Turning to `Oc1ccc(CN2CCC(CNCc3ccccc3)CC2)cc1`, the IC50 is greater than 10 µM in assay [1], greater than 31.6 µM in assay [3] and greater than 31.6 µM in assay [5]. In [2], the inhibition came out at 65%.

`Clc1ccc(CNCC2CCN(Cc3ccccc3Cl)CC2)cc1` gave an IC50 in assay [1] of 0.631 µM. Besides, the inhibition in assay [2] worked out at 80%.

In the case of `NCCC1CCN(Cc2ccccc2Cl)CC1`, in assay [1], the concentration for half-maximal inhibition (IC50) is greater than 10 µM. Further, in assay [2], the inhibition stood at 56%.

On to `Cc1cccc(CNCC2CCN(Cc3cccc(Cl)c3)CC2)c1`, for which, in assay [1], the IC50 is 2.51 µM. For the same molecule, in assay [2], the inhibition turned out to be 86%.

On to `c1cc(CN2CCCNCCNCCCNCC2)ccc1CN1CCCNCCNCCCNCC1`, for which the inhibition result in assay [10] is “Active”.

Regarding `Cc1cccc(CNCC2CCN(Cc3ccccc3Cl)CC2)c1`, the IC50 was 0.158 µM in assay [1], 3.16 µM in assay [3], 1 µM in assay [5] and 1 µM in [8]. Further, the inhibition in [2] is 63%; in [4], 97%; in assay [5] it was “Dose-dependent effect”; in assay [6] it was 87%; in assay [9], 73%. Also, in assay [7], the inhibition entry was “Active”.

In the case of `COc1ccccc1CN1CCC(CN)CC1`, the IC50 in assay [1] is greater than 10 µM. Further, the inhibition in [2] came out at 67%.

Molecule `COc1ccc(CNCC2CCN(Cc3ccccc3Cl)CC2)cc1` showed an IC50 in [1] of 1.26 µM. In [2], the inhibition is 88%.

Consider `Cc1ccccc1CNCC1CCN(Cc2ccccc2Cl)CC1`, for which the IC50 in assay [1] was 0.251 µM. In addition, in [2], the inhibition came out at 72%.

Consider `CCCNCC1CCN(Cc2ccccc2C)CC1`, for which the inhibition in assay [11] was greater than 50%.

Regarding `Clc1ccccc1CN1CCC(CNCc2c[nH]cn2)CC1`, in assay [1], the IC50 is 1 µM. Moreover, the inhibition in [2] was 96%.

Consider `Clc1ccccc1CN1CCC(CNCc2ccc3c(c2)OCO3)CC1`, for which the half-inhibitory concentration (IC50) in assay [1] is 0.251 µM. Moreover, the inhibition in assay [2] was 72%.

In [1], `Clc1ccccc1CN1CCC(CNCc2cccnc2)CC1` showed an IC50 of 2 µM. The inhibition in assay [2] is 89%.

The molecule `Cc1cccc(CNCC2CCN(Cc3ccc(Cl)cc3)CC2)c1` showed a half-maximal inhibitory concentration (IC50) in assay [1] of 10 µM. In assay [2], the inhibition was determined as 86%.

These data come from ChEMBL document CHEMBL4382250, “Structure-based exploration and pharmacological evaluation of N-substituted piperidin-4-yl-methanamine CXCR4 chemokine receptor antagonists” (Eur J Med Chem, 2019).
